Experimental data from ChEMBL document CHEMBL3822413, “Design, synthesis, and evaluation of water-soluble morpholino-decorated paclitaxel prodrugs with remarkably decreased toxicity” (Bioorg Med Chem Lett, 2016).
Values after ≈ are worked out from the molar mass of the structure shown. Active and inactive are the calls of the source. No cut-off for these calls is given here.

Tests used:
CCRF S-180 [1] = assay: Antitumor activity against mouse S180 cells allografted in mouse assessed as tumor weight at 25 mg/kg, iv administered 4 time a day post 24 hrs of tumor implantation measured after 10 days (reference value: 7.35g); format: functional
HeLa [2] = assay: Cytotoxicity against human HeLa cells assessed as cell viability measured after 48 hrs by MTS assay; format: functional, cell-based
How it was run: (§1)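 MCF-7 and HeLa cells seeded at 4×10^3 cells/well 24 h before treatment, then exposed to compounds for 48 h or 72 h. Viability measured by MTS assay and IC50 derived; top concentration tested 1 µM.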

Mus musculus [3] = assay: Toxicity in mouse allografted with mouse S180 cells assessed as change in body weight at 25 mg/kg, iv administered 4 time a day post 24 hrs of tumor implantation measured after 10 days (reference value: -2.8%); format: organism-based, CCRF S-180; conditions: in vivo, 240 h
MCF7 [4] = assay: Cytotoxicity against human MCF7 cells assessed as cell viability measured after 48 hrs by MTS assay; format: functional, cell-based; conditions: MCF7, 48 h; how it was run: as §1
MCF7 [5] = assay: Cytotoxicity against human MCF7 cells assessed as cell viability measured after 72 hrs by MTS assay; format: functional, cell-based; conditions: MCF7, 72 h; how it was run: as §1
[6] = Toxicity in mouse; format: organism-based; conditions: in vivo
CCRF S-180 [7] = assay: Antitumor activity against mouse S180 cells allografted in mouse assessed as tumor growth inhibition at 25 mg/kg, iv administered 4 time a day post 24 hrs of tumor implantation measured after 10 days; format: functional; conditions: CCRF S-180, iv, read-out: TGI
Mus musculus [8] = assay: Acute toxicity in mouse allografted with mouse S180 cells at 60 mg/kg, iv administered 4 times per day post 24 hrs of tumor implantation measured after 24 hrs; format: organism-based, CCRF S-180; conditions: in vivo
HeLa [9] = assay: Cytotoxicity against human HeLa cells assessed as cell viability measured after 72 hrs by MTS assay; format: functional, cell-based; how it was run: as §1
[10] = Chemical stability of the compound assessed as paclitaxel release in presence of FBS measured after 5 hrs by HPLC analysis; format: physicochemical; conditions: cattle
How it was run: (§2)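 Compound solution added to fetal bovine serum (400 µl into 3600 µl) and incubated at 37 °C. At set time points, 100 µl aliquots were quenched with 300 µl acetonitrile and centrifuged 5 min at 10,000 rpm. Supernatant analysed by HPLC for intact prodrug and released paclitaxel.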

[11] = Aqueous solubility of the compound; format: physicochemical
[12] = Ratio of aqueous solubility of compound to aqueous solubility of paclitaxel; format: physicochemical; conditions: buffer
HeLa [13] = assay: Cytotoxicity against human HeLa cells at 1 uM by MTS assay; format: functional, cell-based; how it was run: as §1
[14] = Chemical stability of the compound assessed as compound degradation in presence of FBS measured after 4 hrs by HPLC analysis; format: physicochemical; conditions: cattle; how it was run: as §2
[15] = Chemical stability of the compound assessed as paclitaxel release in presence of FBS measured after 4 hrs by HPLC analysis; format: physicochemical; conditions: cattle; how it was run: as §2
MCF7 [16] = assay: Cytotoxicity against human MCF7 cells at 1 uM by MTS assay; format: functional, cell-based; how it was run: as §1
Mus musculus [17] = assay: Acute toxicity in mouse allografted with mouse S180 cells assessed as mouse survival at 90 mg/kg, iv administered 4 times per day post 24 hrs of tumor implantation; format: organism-based, CCRF S-180; conditions: in vivo
Mus musculus [18] = assay: Toxicity in mouse allografted with mouse S180 cells assessed as mortality at 25 mg/kg, iv administered 4 time a day post 24 hrs of tumor implantation; format: organism-based, CCRF S-180; conditions: in vivo
How it was run: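 S-180 cells were implanted subcutaneously in mice, 8 per group. Starting 24 h later, dosing was iv every other day for 4 doses, with dose expressed as paclitaxel-equivalent. Prodrug vehicle was 5% glucose. Paclitaxel was given in cremophor/ethanol (50%/50%) diluted 10-fold with 5% glucose. Vehicle controls received 5% glucose. Deaths were counted up to day 10.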

Plasma = assay: Metabolic stability in mouse plasma assessed as paclitaxel release at 37 degC in presence of dithiotheitol measured after 10 min; format: ADME, cell-free
How it was run: (§3)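 Compound incubated in mouse plasma at 37 °C for up to 48 h. Remaining compound and released paclitaxel measured at intervals, expressed as detected concentration divided by total concentration. In a separate incubation, 10 mM dithiothreitol was added.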

[19] = Metabolic stability in mouse plasma assessed as compound degradation at 37 degC measured after 10 hrs; format: ADME, cell-free; conditions: read-out: Drug degradation; how it was run: as §3

SMILES | Drug metabolism [10] | solubility [11] [µg/mL] | Ratio [12] | Stability [14] | Drug metabolism [15] | Activity (CCRF S-180 [1]) [g] | IC50 (HeLa [2]) [nM] | Activity (Mus musculus [3]) [%] | IC50 (MCF7 [4]) [nM] | IC50 (MCF7 [5]) [nM] | MTD [6] [mg/kg] | inhibition in vivo at 25 mg/kg (CCRF S-180 [7]) [%] | Activity (Mus musculus [8]) | IC50 (HeLa [9]) [nM] | Activity (HeLa [13]) | Activity (MCF7 [16]) | Survival (Mus musculus [17]) [weeks] | Activity (Mus musculus [18]) | Drug metabolism (Plasma) | metabolised at 10 h [19] [%]
CC(=O)O[C@H]1C(=O)[C@@]2(C)[C@H]([C@H](OC(=O)c3ccccc3)[C@]3(O)C[C@H](OC(=O)[C@H](O)[C@@H](NC(=O)c4ccccc4)c4ccccc4)C(C)=C1C3(C)C)[C@]1(OC(C)=O)CO[C@@H]1C[C@@H]2O [PACLITAXEL] | – | – | – | – | – | 3.34 | 23.3 | -28.1 | 3.1 | 1.25 | 30 | 56 | Toxic | 12.6 | – | – | – | – | – | –
CC(=O)O[C@H]1C(=O)[C@@]2(C)[C@H]([C@H](OC(=O)c3ccccc3)[C@]3(O)C[C@H](OC(=O)[C@H](OC(=O)CCC(=O)NCCN4CCOCC4)[C@@H](NC(=O)c4ccccc4)c4ccccc4)C(C)=C1C3(C)C)[C@]1(OC(C)=O)CO[C@@H]1C[C@@H]2O | metabolite_detected | 500 (≈ 469 µM) | 2000 | – | – | – | 19.8 | – | 4.23 | 0.74 | – | – | – | 14.6 | – | – | – | – | – | –
CC(=O)O[C@H]1C(=O)[C@@]2(C)[C@H]([C@H](OC(=O)c3ccccc3)[C@]3(O)C[C@H](OC(=O)[C@H](OC(=O)OCCSSCC(=O)N[C@H](CC(=O)NCCN4CCOCC4)C(=O)NCCN4CCOCC4)[C@@H](NC(=O)c4ccccc4)c4ccccc4)C(C)=C1C3(C)C)[C@]1(OC(C)=O)CO[C@@H]1C[C@@H]2O | – | 5000 (≈ 3600 µM) | 20000 | – | – | 3.43 | 20.6 | -16.1 | 7.45 | 4.07 | – | 54 | – | 14 | – | – | 1 | Non-toxic | metabolite_detected | 100

More lines, main results first:

Drug metabolism [10] | solubility [11] [µg/mL] | Ratio [12] | Stability [14] | Drug metabolism [15] | SMILES | Activity (CCRF S-180 [1]) [g] | IC50 (HeLa [2]) [nM] | Activity (Mus musculus [3]) [%] | IC50 (MCF7 [4]) [nM] | IC50 (MCF7 [5]) [nM] | MTD [6] [mg/kg] | inhibition in vivo at 25 mg/kg (CCRF S-180 [7]) [%] | Activity (Mus musculus [8]) | IC50 (HeLa [9]) [nM] | Activity (HeLa [13]) | Activity (MCF7 [16]) | Survival (Mus musculus [17]) [weeks] | Activity (Mus musculus [18]) | Drug metabolism (Plasma) | metabolised at 10 h [19] [%]
– | 500 (≈ 495 µM) | 2000 | Unstable | metabolite_notdetected | CC(=O)O[C@H]1C(=O)[C@@]2(C)[C@H]([C@H](OC(=O)c3ccccc3)[C@]3(O)C[C@H](OC(=O)[C@H](OC(=O)NCCN4CCOCC4)[C@@H](NC(=O)c4ccccc4)c4ccccc4)C(C)=C1C3(C)C)[C@]1(OC(C)=O)CO[C@@H]1C[C@@H]2O | – | > 1000 | – | > 1000 | > 1000 | – | – | – | > 1000 | inactive | inactive | – | – | – | –
– | 100 (≈ 102 µM) | 400 | – | – | CC(=O)O[C@H]1C(=O)[C@@]2(C)[C@H]([C@H](OC(=O)c3ccccc3)[C@]3(O)C[C@H](OC(=O)[C@H](OC(=O)CN4CCOCC4)[C@@H](NC(=O)c4ccccc4)c4ccccc4)C(C)=C1C3(C)C)[C@]1(OC(C)=O)CO[C@@H]1C[C@@H]2O | – | 49.2 | – | 12 | 3.49 | – | – | – | 22.9 | – | – | – | – | – | –
